Tested on: Fibroblast
Assay: Multiplex assay against human fibroblast
Type: toxicity, cell-based
Outline: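 Phenotypes for tubulin, mitochondrial mass and membrane permeability are expressed as per cents of healthy-nucleus cells. Cells were stained live at seeding with Hoechst33342, BioTracker Green Microtubule Cytoskeleton Dye, MitoTracker Red and Annexin V Alexa Fluor 680, then imaged after compound addition on a CQ1 microscope at 37°C and 5% CO2. Machine-learning gating in CellPathfinder separated Hoechst high-intensity objects from normal cells, divided normal cells by nuclear state (healthy, pyknosed, fragmented) and divided pyknosed cells into mitotic or apoptotic.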

[1] = 12 h, 1 µM, compound concentration 1 uM, replicate 1
[2] = 12 h, 1 µM, compound concentration 1 uM, replicate 2
[3] = 12 h, 10 µM, compound concentration 10 uM, replicate 1
[4] = 12 h, 10 µM, compound concentration 10 uM, replicate 2
[5] = 24 h, 1 µM, compound concentration 1 uM, replicate 1
[6] = 24 h, 1 µM, compound concentration 1 uM, replicate 2
[7] = 24 h, 10 µM, compound concentration 10 uM, replicate 1
[8] = 24 h, 10 µM, compound concentration 10 uM, replicate 2
[9] = 48 h, 1 µM, compound concentration 1 uM, replicate 1
[10] = 48 h, 1 µM, compound concentration 1 uM, replicate 2
[11] = 48 h, 10 µM, compound concentration 10 uM, replicate 1
[12] = 48 h, 10 µM, compound concentration 10 uM, replicate 2

With `COC(c1ccccc1)(c1ccccc1)[C@H](Oc1nc(C)cc(C)n1)C(=O)O` [AMBRISENTAN] as the molecule, how does the “Population Apoptotic (%)” value [1] read?
The value was 68%.

What about the “Population Fragmented Nuclei (%)” value [1] of the same molecule?
The value was 13%.

What about the “Population Healthy Nuclei (%)” value [1] of the same molecule?
Its value is 66%.

What about the “Population Hoechst High Intensity Objects (%)” value [1] of the same molecule?
Its value is 1%.

And the “Population Membrane Permeable-Phenotype (%)” value [1]?
Its value is 0%.

What about the “Population Mitochondria Different-Phenotype (%)” value [1] of the same molecule?
Its value is 4%.

And the “Population Mitotic Cells (%)” value [1]?
The value was 31%.

And the “Population Normal (%)” value [1]?
The value was 98%.

What about the “Population Pyknosed Nuclei (%)” value [1] of the same molecule?
The value was 19%.

And the “Population Tubulin-Different-Phenotype (%)” value [1]?
The value was 29%.

What about the “Total Cell Count” value [1] of the same molecule?
Its value is 97.

And the “Population Apoptotic (%)” value [2]?
The value was 30%.

And the “Population Fragmented Nuclei (%)” value [2]?
Its value is 18%.

What about the “Population Healthy Nuclei (%)” value [2] of the same molecule?
Its value is 56%.

And the “Population Hoechst High Intensity Objects (%)” value [2]?
Its value is 4%.

And the “Population Membrane Permeable-Phenotype (%)” value [2]?
The value was 1%.

What about the “Population Mitochondria Different-Phenotype (%)” value [2] of the same molecule?
The value was 6%.

And the “Population Mitotic Cells (%)” value [2]?
Its value is 69%.

What about the “Population Normal (%)” value [2] of the same molecule?
The value was 95%.

What about the “Population Pyknosed Nuclei (%)” value [2] of the same molecule?
The value was 25%.

And the “Population Tubulin-Different-Phenotype (%)” value [2]?
Its value is 37%.

What about the “Total Cell Count” value [2] of the same molecule?
The value was 163.

And the “Population Apoptotic (%)” value [3]?
Its value is 56%.

What about the “Population Fragmented Nuclei (%)” value [3] of the same molecule?
Its value is 8%.

And the “Population Healthy Nuclei (%)” value [3]?
The value was 70%.

And the “Population Hoechst High Intensity Objects (%)” value [3]?
Its value is 5%.

What about the “Population Membrane Permeable-Phenotype (%)” value [3] of the same molecule?
Its value is 0%.

And the “Population Mitochondria Different-Phenotype (%)” value [3]?
The value was 11%.

And the “Population Mitotic Cells (%)” value [3]?
The value was 43%.

And the “Population Normal (%)” value [3]?
The value was 94%.

What about the “Population Pyknosed Nuclei (%)” value [3] of the same molecule?
The value was 21%.

What about the “Population Tubulin-Different-Phenotype (%)” value [3] of the same molecule?
The value was 25%.

What about the “Total Cell Count” value [3] of the same molecule?
Its value is 145.

What about the “Population Apoptotic (%)” value [4] of the same molecule?
Its value is 33%.

What about the “Population Fragmented Nuclei (%)” value [4] of the same molecule?
The value was 39%.

What about the “Population Healthy Nuclei (%)” value [4] of the same molecule?
The value was 25%.

And the “Population Hoechst High Intensity Objects (%)” value [4]?
Its value is 4%.

And the “Population Membrane Permeable-Phenotype (%)” value [4]?
The value was 5%.

What about the “Population Mitochondria Different-Phenotype (%)” value [4] of the same molecule?
Its value is 0%.

What about the “Population Mitotic Cells (%)” value [4] of the same molecule?
Its value is 66%.

What about the “Population Normal (%)” value [4] of the same molecule?
Its value is 95%.

What about the “Population Pyknosed Nuclei (%)” value [4] of the same molecule?
Its value is 34%.

What about the “Population Tubulin-Different-Phenotype (%)” value [4] of the same molecule?
The value was 35%.

What about the “Total Cell Count” value [4] of the same molecule?
The value was 82.

What about the “Population Apoptotic (%)” value [5] of the same molecule?
The value was 62%.

What about the “Population Fragmented Nuclei (%)” value [5] of the same molecule?
Its value is 15%.

What about the “Population Healthy Nuclei (%)” value [5] of the same molecule?
The value was 67%.

What about the “Population Hoechst High Intensity Objects (%)” value [5] of the same molecule?
Its value is 2%.

And the “Population Membrane Permeable-Phenotype (%)” value [5]?
Its value is 0%.

And the “Population Mitochondria Different-Phenotype (%)” value [5]?
The value was 4%.

What about the “Population Mitotic Cells (%)” value [5] of the same molecule?
The value was 37%.

What about the “Population Normal (%)” value [5] of the same molecule?
Its value is 97%.

And the “Population Pyknosed Nuclei (%)” value [5]?
Its value is 17%.

What about the “Population Tubulin-Different-Phenotype (%)” value [5] of the same molecule?
The value was 38%.

And the “Total Cell Count” value [5]?
Its value is 95.

What about the “Population Apoptotic (%)” value [6] of the same molecule?
The value was 34%.

What about the “Population Fragmented Nuclei (%)” value [6] of the same molecule?
The value was 14%.

What about the “Population Healthy Nuclei (%)” value [6] of the same molecule?
Its value is 62%.

What about the “Population Hoechst High Intensity Objects (%)” value [6] of the same molecule?
The value was 5%.

What about the “Population Membrane Permeable-Phenotype (%)” value [6] of the same molecule?
Its value is 3%.

And the “Population Mitochondria Different-Phenotype (%)” value [6]?
Its value is 3%.

And the “Population Mitotic Cells (%)” value [6]?
The value was 65%.

And the “Population Normal (%)” value [6]?
Its value is 94%.

And the “Population Pyknosed Nuclei (%)” value [6]?
Its value is 23%.

What about the “Total Cell Count” value [6] of the same molecule?
The value was 158.

What about the “Population Apoptotic (%)” value [7] of the same molecule?
The value was 69%.

What about the “Population Fragmented Nuclei (%)” value [7] of the same molecule?
Its value is 12%.

And the “Population Healthy Nuclei (%)” value [7]?
Its value is 68%.

And the “Population Hoechst High Intensity Objects (%)” value [7]?
The value was 7%.

What about the “Population Membrane Permeable-Phenotype (%)” value [7] of the same molecule?
The value was 0%.

And the “Population Mitochondria Different-Phenotype (%)” value [7]?
The value was 11%.

What about the “Population Mitotic Cells (%)” value [7] of the same molecule?
Its value is 30%.

What about the “Population Normal (%)” value [7] of the same molecule?
Its value is 92%.

And the “Population Pyknosed Nuclei (%)” value [7]?
Its value is 18%.

What about the “Population Tubulin-Different-Phenotype (%)” value [7] of the same molecule?
Its value is 29%.

What about the “Total Cell Count” value [7] of the same molecule?
Its value is 149.

What about the “Population Apoptotic (%)” value [8] of the same molecule?
The value was 27%.

What about the “Population Fragmented Nuclei (%)” value [8] of the same molecule?
Its value is 46%.

And the “Population Healthy Nuclei (%)” value [8]?
Its value is 27%.

What about the “Population Hoechst High Intensity Objects (%)” value [8] of the same molecule?
The value was 5%.

And the “Population Membrane Permeable-Phenotype (%)” value [8]?
The value was 5%.

And the “Population Mitochondria Different-Phenotype (%)” value [8]?
Its value is 10%.

What about the “Population Mitotic Cells (%)” value [8] of the same molecule?
Its value is 72%.

And the “Population Normal (%)” value [8]?
Its value is 94%.

What about the “Population Pyknosed Nuclei (%)” value [8] of the same molecule?
The value was 26%.

What about the “Population Tubulin-Different-Phenotype (%)” value [8] of the same molecule?
The value was 36%.

And the “Total Cell Count” value [8]?
The value was 73.

What about the “Population Apoptotic (%)” value [9] of the same molecule?
The value was 60%.

And the “Population Fragmented Nuclei (%)” value [9]?
Its value is 19%.

And the “Population Healthy Nuclei (%)” value [9]?
The value was 64%.

And the “Population Hoechst High Intensity Objects (%)” value [9]?
Its value is 4%.

What about the “Population Membrane Permeable-Phenotype (%)” value [9] of the same molecule?
The value was 1%.

What about the “Population Mitochondria Different-Phenotype (%)” value [9] of the same molecule?
The value was 5%.

And the “Population Mitotic Cells (%)” value [9]?
Its value is 40%.

What about the “Population Normal (%)” value [9] of the same molecule?
Its value is 95%.

What about the “Population Pyknosed Nuclei (%)” value [9] of the same molecule?
The value was 16%.

What about the “Population Tubulin-Different-Phenotype (%)” value [9] of the same molecule?
The value was 28%.

What about the “Total Cell Count” value [9] of the same molecule?
The value was 93.

What about the “Population Apoptotic (%)” value [10] of the same molecule?
The value was 61%.

And the “Population Fragmented Nuclei (%)” value [10]?
The value was 24%.

And the “Population Healthy Nuclei (%)” value [10]?
Its value is 54%.

What about the “Population Hoechst High Intensity Objects (%)” value [10] of the same molecule?
Its value is 0%.

And the “Population Membrane Permeable-Phenotype (%)” value [10]?
Its value is 4%.

And the “Population Mitochondria Different-Phenotype (%)” value [10]?
Its value is 10%.

What about the “Population Mitotic Cells (%)” value [10] of the same molecule?
The value was 38%.

What about the “Population Normal (%)” value [10] of the same molecule?
Its value is 99%.

What about the “Population Pyknosed Nuclei (%)” value [10] of the same molecule?
The value was 20%.

What about the “Population Tubulin-Different-Phenotype (%)” value [10] of the same molecule?
Its value is 42%.

What about the “Total Cell Count” value [10] of the same molecule?
The value was 154.

And the “Population Apoptotic (%)” value [11]?
Its value is 61%.

What about the “Population Fragmented Nuclei (%)” value [11] of the same molecule?
Its value is 14%.

What about the “Population Healthy Nuclei (%)” value [11] of the same molecule?
Its value is 71%.

What about the “Population Hoechst High Intensity Objects (%)” value [11] of the same molecule?
Its value is 7%.

What about the “Population Membrane Permeable-Phenotype (%)” value [11] of the same molecule?
The value was 1%.

And the “Population Mitochondria Different-Phenotype (%)” value [11]?
The value was 10%.

What about the “Population Mitotic Cells (%)” value [11] of the same molecule?
The value was 38%.

And the “Population Normal (%)” value [11]?
The value was 92%.

And the “Population Pyknosed Nuclei (%)” value [11]?
Its value is 13%.

And the “Population Tubulin-Different-Phenotype (%)” value [11]?
The value was 34%.

And the “Total Cell Count” value [11]?
Its value is 145.

And the “Population Apoptotic (%)” value [12]?
The value was 71%.

What about the “Population Fragmented Nuclei (%)” value [12] of the same molecule?
Its value is 50%.

What about the “Population Healthy Nuclei (%)” value [12] of the same molecule?
Its value is 31%.

What about the “Population Hoechst High Intensity Objects (%)” value [12] of the same molecule?
Its value is 3%.

What about the “Population Membrane Permeable-Phenotype (%)” value [12] of the same molecule?
The value was 0%.

What about the “Population Mitochondria Different-Phenotype (%)” value [12] of the same molecule?
Its value is 0%.

What about the “Population Mitotic Cells (%)” value [12] of the same molecule?
Its value is 28%.

And the “Population Normal (%)” value [12]?
Its value is 96%.

What about the “Population Pyknosed Nuclei (%)” value [12] of the same molecule?
The value was 18%.

And the “Population Tubulin-Different-Phenotype (%)” value [12]?
Its value is 62%.

What about the “Total Cell Count” value [12] of the same molecule?
The value was 79.

Reference: ChEMBL document CHEMBL5058577, “EUbOPEN Chemogenomics Library 2 (Multiplex)” (2022)
